ChEMBL document CHEMBL1136272, “Development of a presynaptic 5-HT1A antagonist” (Bioorg Med Chem Lett, 2003)
Blank lines part the entries; values can stand above or below the molecule they belong to.

Experiments:
D(2) dopamine receptor = D(2) dopamine receptor (Rattus norvegicus, UniProt P61169); experiment: Inhibitory concentration required against Dopamine receptor D2 in rat striatum; format: tissue-based
Rattus norvegicus [1] = experiment: Social interaction time determined in vivo in rat at 1 mg/kg of ip administration; format: functional; conditions: route intraperitoneal
Method in brief: (§1)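 Rat social interaction paradigm with total motor activity counts recorded in the same session. All compounds were given ip, with a saline-treated control group. Combination arms gave a 0.1 mg/kg agent together with a second agent at 1 mg/kg, both ip. Social interaction time (s) and motor counts are reported as mean ± SEM, with significance tested against saline control.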

[2] = biological target: Sodium-dependent serotonin transporter (Rattus norvegicus, UniProt P31652); experiment: Inhibitory concentration required against 5-HT uptake in rat cortex
Rattus norvegicus [3] = experiment: In vivo motor activity determined in rat at 1 mg/kg of ip administration; format: functional; conditions: route intraperitoneal; method in brief: as §1
[4] = biological target: T1, 5-hydroxytryptamine receptor 1A (Rattus norvegicus, UniProt P19327); experiment: Inhibition of the 5-hydroxytryptamine 1A receptor in rat dorsal raphe
T1 sequence (P19327 whole entry): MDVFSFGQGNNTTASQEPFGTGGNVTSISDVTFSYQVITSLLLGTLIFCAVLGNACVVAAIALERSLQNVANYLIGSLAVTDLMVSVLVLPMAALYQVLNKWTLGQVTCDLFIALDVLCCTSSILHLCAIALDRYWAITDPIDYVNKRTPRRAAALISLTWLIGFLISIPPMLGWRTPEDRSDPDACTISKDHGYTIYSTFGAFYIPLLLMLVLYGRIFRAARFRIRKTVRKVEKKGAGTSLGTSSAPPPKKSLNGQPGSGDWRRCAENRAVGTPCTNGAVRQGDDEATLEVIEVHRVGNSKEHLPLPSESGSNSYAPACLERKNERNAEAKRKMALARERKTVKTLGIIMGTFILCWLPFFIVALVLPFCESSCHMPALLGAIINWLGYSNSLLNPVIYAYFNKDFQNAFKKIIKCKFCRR

[5] = biological target: Serotonin 2 (5-HT2) receptor (Rattus norvegicus, UniProt P30994+P08909+P14842); experiment: Inhibitory concentration required against 5-hydroxytryptamine 2 receptor in rat cortex using [3H]spiperone
[6] = biological target: T2, Adrenergic receptor alpha-1 (Rattus norvegicus, UniProt P15823+P23944+P43140); experiment: Inhibitory concentration required against alpha-1 adrenergic receptor in rat cortex using [3H]-WB- 4101
T2 sequence (P15823 whole entry): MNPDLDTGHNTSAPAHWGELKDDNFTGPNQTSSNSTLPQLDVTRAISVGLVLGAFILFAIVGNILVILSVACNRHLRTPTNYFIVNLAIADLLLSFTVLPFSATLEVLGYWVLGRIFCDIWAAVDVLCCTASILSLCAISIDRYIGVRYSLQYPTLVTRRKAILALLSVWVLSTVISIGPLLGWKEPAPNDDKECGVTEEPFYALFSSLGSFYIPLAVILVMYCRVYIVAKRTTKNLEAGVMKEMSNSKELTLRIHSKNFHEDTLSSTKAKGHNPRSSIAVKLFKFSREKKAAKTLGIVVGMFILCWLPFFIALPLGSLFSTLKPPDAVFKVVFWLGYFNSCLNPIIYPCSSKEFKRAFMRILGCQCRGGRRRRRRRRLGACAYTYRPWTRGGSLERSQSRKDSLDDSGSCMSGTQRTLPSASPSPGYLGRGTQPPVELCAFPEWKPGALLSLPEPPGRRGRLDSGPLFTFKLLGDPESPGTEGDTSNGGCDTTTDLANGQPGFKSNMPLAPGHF
T2 sequence (P23944 whole entry): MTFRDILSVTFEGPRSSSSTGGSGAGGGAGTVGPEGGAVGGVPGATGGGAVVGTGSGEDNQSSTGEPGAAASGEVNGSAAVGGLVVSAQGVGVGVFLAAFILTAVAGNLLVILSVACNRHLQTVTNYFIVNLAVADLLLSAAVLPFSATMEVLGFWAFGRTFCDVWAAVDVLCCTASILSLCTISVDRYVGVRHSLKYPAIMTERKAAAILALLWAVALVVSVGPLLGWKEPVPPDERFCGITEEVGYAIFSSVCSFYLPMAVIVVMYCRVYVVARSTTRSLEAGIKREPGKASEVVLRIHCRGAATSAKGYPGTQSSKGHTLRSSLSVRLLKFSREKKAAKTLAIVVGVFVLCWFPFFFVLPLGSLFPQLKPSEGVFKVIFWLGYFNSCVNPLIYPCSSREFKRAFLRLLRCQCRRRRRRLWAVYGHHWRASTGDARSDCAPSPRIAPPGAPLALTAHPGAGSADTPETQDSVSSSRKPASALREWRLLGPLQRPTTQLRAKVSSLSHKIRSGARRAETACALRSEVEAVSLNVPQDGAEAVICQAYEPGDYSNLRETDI
T2 sequence (P43140 whole entry): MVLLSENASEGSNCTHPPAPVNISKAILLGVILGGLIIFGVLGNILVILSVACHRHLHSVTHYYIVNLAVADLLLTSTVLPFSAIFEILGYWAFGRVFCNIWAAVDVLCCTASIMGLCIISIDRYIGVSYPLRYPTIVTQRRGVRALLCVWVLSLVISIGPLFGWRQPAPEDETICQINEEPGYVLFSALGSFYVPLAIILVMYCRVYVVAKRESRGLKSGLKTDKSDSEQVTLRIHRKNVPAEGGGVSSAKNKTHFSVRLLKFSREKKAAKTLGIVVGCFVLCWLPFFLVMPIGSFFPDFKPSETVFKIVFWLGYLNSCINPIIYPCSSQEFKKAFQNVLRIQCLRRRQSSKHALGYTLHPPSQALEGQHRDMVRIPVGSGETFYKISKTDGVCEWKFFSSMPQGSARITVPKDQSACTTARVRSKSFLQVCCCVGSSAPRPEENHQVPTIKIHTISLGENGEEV

[7] = biological target: 5-hydroxytryptamine receptor 1B (Rattus norvegicus, UniProt P28564); experiment: Inhibitory concentration required against 5-hydroxytryptamine 1B receptor in rat striatum using [3H]5-HT; format: tissue-based
[8] = biological target: T3, Adrenergic receptor alpha-2 (Rattus norvegicus, UniProt P22086+P19328+P22909); experiment: Inhibitory concentration required against Alpha-2 adrenergic receptor in rat cortex [3H]clonidine
T3 sequence (P22086 whole entry): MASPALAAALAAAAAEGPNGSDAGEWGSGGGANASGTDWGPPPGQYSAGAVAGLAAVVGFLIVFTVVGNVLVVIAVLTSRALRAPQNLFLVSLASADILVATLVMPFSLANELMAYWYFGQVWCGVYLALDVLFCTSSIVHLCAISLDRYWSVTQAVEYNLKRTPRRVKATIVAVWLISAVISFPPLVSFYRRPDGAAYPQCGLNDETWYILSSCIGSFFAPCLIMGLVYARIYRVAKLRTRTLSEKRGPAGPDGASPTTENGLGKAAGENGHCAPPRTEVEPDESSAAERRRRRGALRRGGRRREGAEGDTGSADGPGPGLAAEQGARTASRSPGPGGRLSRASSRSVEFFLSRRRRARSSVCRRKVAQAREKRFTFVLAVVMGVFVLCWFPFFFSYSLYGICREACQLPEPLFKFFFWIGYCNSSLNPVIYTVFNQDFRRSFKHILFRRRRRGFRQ
T3 sequence (P19328 whole entry): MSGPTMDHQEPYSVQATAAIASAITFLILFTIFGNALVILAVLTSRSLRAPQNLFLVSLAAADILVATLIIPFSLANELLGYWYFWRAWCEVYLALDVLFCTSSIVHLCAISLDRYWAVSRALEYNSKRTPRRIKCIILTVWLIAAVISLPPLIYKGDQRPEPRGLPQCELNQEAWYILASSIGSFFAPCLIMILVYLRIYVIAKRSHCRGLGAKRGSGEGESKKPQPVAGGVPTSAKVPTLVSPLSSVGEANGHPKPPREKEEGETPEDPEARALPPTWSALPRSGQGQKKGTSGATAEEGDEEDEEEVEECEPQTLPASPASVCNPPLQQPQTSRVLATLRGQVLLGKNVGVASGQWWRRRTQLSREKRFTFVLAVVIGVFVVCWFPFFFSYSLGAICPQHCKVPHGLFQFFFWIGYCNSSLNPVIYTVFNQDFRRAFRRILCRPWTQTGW
T3 sequence (P22909 whole entry): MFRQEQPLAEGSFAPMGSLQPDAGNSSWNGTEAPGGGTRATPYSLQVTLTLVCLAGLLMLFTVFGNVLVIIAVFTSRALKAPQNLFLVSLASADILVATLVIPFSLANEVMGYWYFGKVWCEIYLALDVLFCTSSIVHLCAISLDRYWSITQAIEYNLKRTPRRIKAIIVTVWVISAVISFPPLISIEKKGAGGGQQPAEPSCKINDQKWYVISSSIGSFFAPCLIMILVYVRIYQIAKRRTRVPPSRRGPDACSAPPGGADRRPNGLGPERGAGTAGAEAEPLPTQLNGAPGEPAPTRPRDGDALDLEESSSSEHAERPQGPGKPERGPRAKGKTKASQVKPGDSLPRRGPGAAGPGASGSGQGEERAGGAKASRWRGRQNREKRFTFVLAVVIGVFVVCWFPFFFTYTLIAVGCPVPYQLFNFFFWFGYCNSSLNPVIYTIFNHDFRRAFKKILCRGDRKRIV

Rattus norvegicus [9] = experiment: Social interaction time determined in vivo in rat at 0.1 + 1 mg/kg of ip administration; format: functional; conditions: route intraperitoneal; method in brief: as §1
Rattus norvegicus [10] = experiment: In vivo motor activity determined in rat at 0.1 + 1 mg/kg of ip administration; format: functional; conditions: route intraperitoneal; method in brief: as §1

Sequence of 5-hydroxytryptamine receptor 1B (P28564 whole entry): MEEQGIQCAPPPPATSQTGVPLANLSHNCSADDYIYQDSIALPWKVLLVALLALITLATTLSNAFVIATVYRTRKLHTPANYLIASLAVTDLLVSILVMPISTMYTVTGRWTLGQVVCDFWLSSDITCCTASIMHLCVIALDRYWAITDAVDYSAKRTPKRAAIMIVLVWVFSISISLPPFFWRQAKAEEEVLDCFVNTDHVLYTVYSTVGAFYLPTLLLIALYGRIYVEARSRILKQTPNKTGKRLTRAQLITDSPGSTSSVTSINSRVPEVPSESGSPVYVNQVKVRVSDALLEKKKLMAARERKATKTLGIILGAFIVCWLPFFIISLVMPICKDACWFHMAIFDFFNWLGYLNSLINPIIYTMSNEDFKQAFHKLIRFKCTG
Sequence of D(2) dopamine receptor (P61169 whole entry): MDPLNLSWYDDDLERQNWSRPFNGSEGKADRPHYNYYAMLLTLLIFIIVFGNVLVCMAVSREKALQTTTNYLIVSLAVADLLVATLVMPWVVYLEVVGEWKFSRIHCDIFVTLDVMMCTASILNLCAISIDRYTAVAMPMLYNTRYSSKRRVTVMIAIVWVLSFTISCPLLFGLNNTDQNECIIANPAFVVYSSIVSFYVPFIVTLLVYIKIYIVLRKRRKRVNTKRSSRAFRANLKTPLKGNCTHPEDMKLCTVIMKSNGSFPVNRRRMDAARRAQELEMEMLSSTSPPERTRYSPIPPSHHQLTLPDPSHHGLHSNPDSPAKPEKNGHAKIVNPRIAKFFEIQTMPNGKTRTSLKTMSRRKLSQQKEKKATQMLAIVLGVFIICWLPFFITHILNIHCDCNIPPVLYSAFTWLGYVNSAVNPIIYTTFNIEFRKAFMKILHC
Sequence of Sodium-dependent serotonin transporter (P31652 whole entry): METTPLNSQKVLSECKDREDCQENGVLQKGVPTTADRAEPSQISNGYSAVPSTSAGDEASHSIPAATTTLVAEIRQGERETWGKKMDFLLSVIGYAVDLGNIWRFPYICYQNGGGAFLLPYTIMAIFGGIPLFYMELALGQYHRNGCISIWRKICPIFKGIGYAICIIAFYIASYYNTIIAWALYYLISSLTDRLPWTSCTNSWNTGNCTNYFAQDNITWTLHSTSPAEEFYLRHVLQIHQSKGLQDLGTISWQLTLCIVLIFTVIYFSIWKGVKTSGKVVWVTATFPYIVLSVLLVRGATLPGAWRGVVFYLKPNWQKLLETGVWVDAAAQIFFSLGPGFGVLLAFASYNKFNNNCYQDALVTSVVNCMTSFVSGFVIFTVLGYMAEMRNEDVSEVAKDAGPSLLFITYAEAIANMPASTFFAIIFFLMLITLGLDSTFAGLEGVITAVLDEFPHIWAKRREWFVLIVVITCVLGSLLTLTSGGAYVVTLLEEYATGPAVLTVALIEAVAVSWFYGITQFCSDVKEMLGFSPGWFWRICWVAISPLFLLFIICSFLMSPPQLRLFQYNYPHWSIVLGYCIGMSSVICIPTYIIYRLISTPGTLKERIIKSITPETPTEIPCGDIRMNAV

SMILES: COc1cccc(CN2CCN(C3CCC(O)(c4ccc5c(c4)OCO5)CC3)CC2)c1 (configuration not stated)
- IC50 (D(2) dopamine receptor): 4.8 µM
- Time (Rattus norvegicus [1]): 65 s
- IC50 [2]: 3 µM
- Motor activity (Rattus norvegicus [3]): 5140 Counts
- IC50 [4]: 0.0022 µM
- IC50 [5]: 28 µM
- IC50 [6]: 1.5 µM
- IC50 [7]: > 100 µM
- IC50 [8]: 1.1 µM

SMILES: COc1cccc(CN2CCN(C3CCC(O)(c4ccc5c(c4)OCO5)CC3)CC2)c1.OC(CCCN1CCN(c2ncc(F)cn2)CC1)c1ccc(F)cc1 (configuration not stated)
- Time (Rattus norvegicus [9]): 49 s
- Motor activity (Rattus norvegicus [10]): 5400 Counts

SMILES: COc1ccccc1C1(O)CCC(N2CCN(Cc3ccccc3)CC2)CC1 (configuration not stated)
- IC50 [4]: 0.06 µM

SMILES: COc1cccc(CN2CCN(C3CCC(O)(c4ccc5c(c4)OCO5)CC3)CC2)c1.OC1(c2ccc3c(c2)OCO3)CCC(N2CCN(Cc3ccccc3)CC2)CC1 (configuration not stated)
- Time (Rattus norvegicus [9]): 53 s
- Motor activity (Rattus norvegicus [10]): 5100 Counts

SMILES: OC1(c2ccc3c(c2)OCO3)CCC(N2CCN(Cc3cccc(Cl)c3)CC2)CC1 (configuration not stated)
- IC50 [4]: 0.006 µM

SMILES: OC1(c2ccc3c(c2)OCO3)CCC(N2CCN(Cc3ccccc3F)CC2)CC1 (configuration not stated)
- IC50 [4]: 0.01 µM

SMILES: COc1cccc(CN2CCN(C3CCC(O)(c4ccc5c(c4)OCO5)CC3)CC2)c1.O=C1CC2(CCCC2)CC(=O)N1CCCCN1CCN(c2ncccn2)CC1 (configuration not stated)
- Time (Rattus norvegicus [9]): 51 s
- Motor activity (Rattus norvegicus [10]): 4600 Counts

SMILES: OC1(c2ccc3c(c2)OCO3)CCC(N2CCN(Cc3cccc(F)c3)CC2)CC1 (configuration not stated)
- IC50 [4]: 0.013 µM

Results, then the molecule that gave them:

- IC50 [4]: 0.027 µM
SMILES: OC1(c2ccc3c(c2)OCO3)CCC(N2CCN(Cc3ccc(F)cc3)CC2)CC1 (configuration not stated)

- IC50 [4]: 0.034 µM
SMILES: OC1(c2ccc3c(c2)OCO3)CCC(N2CCN(Cc3ccc(F)c(F)c3)CC2)CC1 (configuration not stated)

- IC50 [4]: 0.021 µM
SMILES: OC1(c2ccc3c(c2)OCO3)CCC(N2CCN(Cc3cc(F)cc(F)c3)CC2)CC1 (configuration not stated)

- IC50 [4]: 0.057 µM
SMILES: OC1(c2ccc3c(c2)OCO3)CCC(N2CCN(Cc3ccc(F)cc3F)CC2)CC1 (configuration not stated)

- IC50 [4]: 0.00075 µM
SMILES: COc1ccc(F)c(CN2CCN(C3CCC(O)(c4ccc5c(c4)OCO5)CC3)CC2)c1 (configuration not stated)

- IC50 [4]: 0.0019 µM
SMILES: OC1(c2ccc3c(c2)OCO3)CCC(N2CCN(Cc3ccccc3Cl)CC2)CC1 (configuration not stated)

- IC50 [4]: 0.0026 µM
SMILES: OC1(c2ccc3c(c2)OCO3)CCC(N2CCN(Cc3cc(F)ccc3F)CC2)CC1 (configuration not stated)

- IC50 [4]: 0.017 µM
SMILES: OC1(c2ccc3c(c2)OCO3)CCC(N2CCN(Cc3cccc(F)c3F)CC2)CC1 (configuration not stated)
